Data published in the RNAGym collection of RNA variant scans (doi:10.1126/science.aae0568).
This sample holds only a part of the variants without activity.

B1: tRNA (parent)
chain: GUUCCGUUGGCGUAAUGGUAACGCGUCUCCCUCCUAAGGAGAAGACUGCGGGUUCGAGUCCCGUACGGAACG

Variants of: B1
Assay: yeast fitness relative to wild type (ratio to wild type); higher = fitter; tRNA-Arg(CCU), competitive growth, 37 C, YPD
Procedure, shortened: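 Variants of the tRNA-Arg(CCU) gene were chemically synthesised with a 3% per-site mutation rate across 69 sites and placed at the native genomic locus in Saccharomyces cerevisiae. Six parallel replicates of the pooled strains were competed in YPD at 37°C for 24 hours, and gene amplicons from the start and end populations were read by 100-nucleotide paired-end sequencing. Darwinian fitness relative to wild type was derived from changes in genotype frequencies. Genotypes required ≥ 100 starting reads, and estimates < 0.5 were set to 0.5.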
Work on GUUCCGUUGGAGUAAUGGUAACGCGUCCCCCUCCUAAGGAGAGGACUGCGGGUUCGAGUCCCGUCCGGAACG [C11A U28C A43G A65C] yielded a yeast fitness of at most 0.5. GUUCCGUUGGAGUAAUGGUAACGCGUCCUCCUCGUGAGGAGAAGACUGCGGGUUCGAGUCCCGUACGGAACG [C11A U28C C29U C34G A36G] gave a yeast fitness of at most 0.5. Variant GUUCCGUUGGAGUAAUGGUAACGCGUCUCCCACCUAAGGAGAAGACUGCGGGUUCGAGUCCCGUACGGAACG [C11A U32A] has a yeast fitness of at most 0.5. For GUUCCGUUGGAGUAAUGGUAACGCGUCUCCCACCUAAGGAGAAGACUGCGGGUUCGAGUCCCGUACGGAUCG [C11A U32A A70U], the yeast fitness was at most 0.5. Variant GUUCCGUUGGAGUAAUGGUAACGCGUCUCCCAUCUAAGGAGAAGACUGCGGGUUCGAGUCCCGUACGGAACG [C11A U32A C33U] has a yeast fitness of 0.548. In the case of GUUCCGUUGGAGUAAUGGUAACGCGUCUCCCCCCUAAGGAGAAGACUGCGGGUUCGAGUCCCGUUCGGAACG [C11A U32C A65U], the yeast fitness is reported as 0.565. With GUUCCGUUGGAGUAAUGGUAACGCGUCUCCCCCCUAAGGAGAAGACUGCGGGUUCGAGUCCCGUACGGACCG [C11A U32C A70C] the yeast fitness was 0.549. In the case of GUUCCGUUGGAGUAAUGGUAACGCGUCUCCCUCCAAAGGAGAAGACUGCGGGUUCGAGUCUCGUACAGAACG [C11A U35A C61U G67A], the yeast fitness is reported as at most 0.5. Variant GUUCCGUUGGAGUAAUGGUAACGCGUCUCCCUCCGAAGGAGAAGACUGCGGGUUCGAGUCCCGUACGGAACG [C11A U35G] has a yeast fitness of 0.514. In the case of GUUCCGUUGGAGUAAUGGUAACGCGUCUCCCUCCUAAGGAGAAGACCGCGCGUUCGAGUCCCGUACGGAACG [C11A U47C G51C], the yeast fitness is reported as at most 0.5. Work on GUUCCGUUGGAGUAAUGGUAACGCGUCUCCCUCCUAAGGAGAAGACGGCGGGUUCGAGUCCCGUACGGAACG [C11A U47G] yielded a yeast fitness of 0.542. With GUUCCGUUGGAGUAAUGGUAACGCGUCUCCCUCCUAAGGAGAAGACGGCGGGUUCGAGUCCCGCACGGAACG [C11A U47G U64C] the yeast fitness was 0.531. For GUUCCGUUGGAGUAAUGGUAACGCGUCUCCCUCCUAAGGAGAAGACUGCGGGUUCGAGACCCGUACGGAACG [C11A U59A], the yeast fitness was 0.629. With GUUCCGUUGGAGUAAUGGUAACGCGUCUCCCUCCUAAGGAGAAGACUGCGGGUUCGAGCCCCGUACGGUACG [C11A U59C A69U] the yeast fitness was 0.573. Work on GUUCCGUUGGAGUAAUGGUAACGCGUCUCCCUCCUAAGGAGAAGACUGCGGGUUCGAGCCAUGUACGGAACG [C11A U59C C61A C62U] yielded a yeast fitness of at most 0.5. GUUCCGUUGGAGUAAUGGUAACGCGUCUCCCUCCUAAGGAGAAGACUGCGGGUUCGAGCCCCGUAUGGACCG [C11A U59C C66U A70C] gave a yeast fitness of at most 0.5. For GUUCCGUUGGAGUAAUGGUAACGCGUCUCCCUCCUAAGGAGAAGACUGCGGGUUCGAGUCCCGAACGGAACG [C11A U64A], the yeast fitness was 0.635. Variant GUUCCGUUGGGGUAAUGGUAACGCGUCUCCCUCCUAAGGAGAAGACUGCGGGUUCGAGUCCCGUACGGAACG [C11G] has a yeast fitness of 0.661. GUUCCGUUGGGGUCCUGGUAACGCGUCUCCCUCCUAAGGCGAAGACUGCGGGUUCGAGUCCCGUACGGACCG [C11G A14C A15C A40C A70C] gave a yeast fitness of at most 0.5. For GUUCCGUUGGGGUCAUGGUAACGCGUCUCCCUCCUACGGAGAACACUGCGGGUUCGAGUCGCCUACGGAACG [C11G A14C A37C G44C C61G G63C], the yeast fitness was at most 0.5. For GUUCCGUUGGGGUCAUGGUAACGCGUCUCCCUCCUAAGGAGUAGACUGCGCGUUCGAGUUCCGUACGGAACG [C11G A14C A42U G51C C60U], the yeast fitness was at most 0.5. Work on GUUCCGUUGGGGUCAUGGUAACGGGUCUCCCUCCUCAGGAGAAGACUGCGGGUUCGAGUCCCGUACGAAACG [C11G A14C C24G A36C G68A] yielded a yeast fitness of 0.584. GUUCCGUUGGGGUCAUGGUAACGCGUCUCGCUCCUAAGGAGAAGGCUGCGGGCUCGAGUCCCGUACGGAACG [C11G A14C C30G A45G U53C] gave a yeast fitness of 0.531. Work on GUUCCGUUGGGGUCAUGGUAACGCGUCUCCCUCCUAAGGAGAAGACUGCGGGUUGGUGUCCCGUACAGAACG [C11G A14C C55G A57U G67A] yielded a yeast fitness of at most 0.5. With GUUCCGUUGGGGUCAUGGUAACCCGUCUCCCUCCUAAGGACAAGACUGCGGGUUCGAGUCCCGUACGGAACG [C11G A14C G23C G41C] the yeast fitness was 0.531. GUUCCGUUGGGGUCAUGGUAACCCGUCUCCCUCCUAAGGACAAGACUGCGGGUUCGAGUCACGUACGGAACG [C11G A14C G23C G41C C61A] showed a yeast fitness of at most 0.5. Variant GUUCCGUUGGGGUGAUGGUAACGCGUCUCCCUCCUAAGGAGAAGACUGCGGGUUCGAGUCCCGUACGGAACG [C11G A14G] has a yeast fitness of 0.529. In the case of GUUCCGUUGGGGUGUUGGUAACCCGUCUCCCUCCUAAGGAGAAGACUGCGGGUUCGAGUCCCGUACGCAACG [C11G A14G A15U G23C G68C], the yeast fitness is reported as at most 0.5. Variant GUUCCGUUGGGGUGAUGGUUACGCGUGUUCCUCCUAAGGAGAAGACUGCGGGUUCGAGUCCUGUACGGAACG [C11G A14G A20U C27G C29U C62U] has a yeast fitness of at most 0.5. GUUCCGUUGGGGUGAUGGUAUCGCGUCUCCCUCCUGAGGAGAAGACUGCGGGUUCGAGUCCCGUACGGAACG [C11G A14G A21U A36G] showed a yeast fitness of at most 0.5. For GUUCCGUUGGGGUGAUGGUAACGCGUCUCCCUCCUAGGGAGAAAACUGCGGGUUCGAGUCCCGUACGGAACG [C11G A14G A37G G44A], the yeast fitness was at most 0.5. GUUCCGUUGGGGUGAUGGUAACACGUCUCCCUCCUAAGGAGAAGAAUGCGGGUUCGAGUCCCGUACGUAACG [C11G A14G G23A C46A G68U] showed a yeast fitness of at most 0.5. Work on GUUCCGUUGGGGUGAUGGUAACGCGUCUCCCUCCUAAGCAGAAGACUGCGGGUUUGAGUCCCGUACGGAACG [C11G A14G G39C C55U] yielded a yeast fitness of at most 0.5. With GUUCCGUUGGGGUGAUGGUAACGCGUCUCCCUCCUAAGGAAAAGACUGCGGGUUCGAGUCCCGUACGGAACG [C11G A14G G41A] the yeast fitness was at most 0.5. Variant GUUCCGUUGGGGUGAUGGUAACGCGACUCCCUCCAAAGGAGAAGACUGCGGGUUCGAGUCCCGUACGGAACG [C11G A14G U26A U35A] has a yeast fitness of at most 0.5. Work on GUUCCGUUGGGGUUAUGGUAACGCGUCUCCCUCCUUACGAGAAGACUGCGGGUUCGAGUCCCGUACGGAACG [C11G A14U A36U G38C] yielded a yeast fitness of 0.553. For GUUCCGUUGGGGUUAUGGUAACGCGUCUCCCUCCUUACGAGAAGACUGCGGGUUUCAGUCCCGUACGGAACG [C11G A14U A36U G38C C55U G56C], the yeast fitness was at most 0.5.
